System: MS2 coat protein
Assay: apparent Kd, MS2 coat protein; higher = weaker binding; RNA-MaP array; FMN 200 µM where present
In short: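 Two titrations, one without ligand and one with constant ligand, were run with SNAP-549-labelled MS2 coat protein from 0.7 or 1.5 nM, doubling to 3 µM. The targets were designs transcribed by stalled E. coli RNA polymerase on Illumina sequencing-chip clusters, in 100 mM Tris-HCl pH 7.5, 80 mM KCl, 4 mM MgCl2, BSA, DTT, yeast tRNA and Tween-20. The apparent Kd is the median of filtered per-cluster binding-curve fits, with green signal normalised to red-channel RNA signal and control-cluster median Fmax.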

[1] = designed as: ON switch for flavin mononucleotide, no ligand
[2] = ligand present: flavin mononucleotide, designed as: ON switch for flavin mononucleotide
[3] = designed as: OFF switch for flavin mononucleotide, no ligand
[4] = ligand present: flavin mononucleotide, designed as: OFF switch for flavin mononucleotide

| Sequence | apparent Kd [1] | apparent Kd [2] | apparent Kd [3] | apparent Kd [4] |
| --- | --- | --- | --- | --- |
| UUAAUUAUACAAGGAUAUCUAUUGUUGUUUCGACUUACAUGAGGAUCACCCAUGUUAAUAUGUUUAGAGAAGGUGUAUUUUCAG | 55.1 nM | 35.8 nM |  |  |
| GUGGUACAUGAGGAUCACCCAUGUAAGGAUAUAGUCGUCUGGUGGUCUCGGGUGGUGGCUAGAAGGUGCGUGCG |  |  | 189 nM | 177 nM |
| CCUCCACAUGAGGAUCACCCAUGUCAGGAUAUCGUGUGUGCGUUUUCGGUCUUUCGCGCGAGAAGGGACGACUG |  |  | 30.2 nM | 33 nM |
| UUGAUUAUACAAGGAUAUCUAUUGUAAUUUCGUCUUACAUGAGGAUCACCCAUGUUAAUAUUUUUAGAGAAGGUGUAUUUUCAG | 39.9 nM | 25.9 nM |  |  |
| AAGUAACAUGAGGAUCACCCAUGUUAGGAUAUCUCGGCCACAGGAUCGCUGUGAAGCCAGAGAAGGAGCGGGUG |  |  | 175 nM | 186 nM |
| UGGUGAAGUGUAGGAUAUGGAGGUGGGUUUUGGCCAGAAGGACAUGAGGAUCACCCAUGUGGUAGAGGGUUGGUGGUGGCCCGU |  |  | 16.7 nM | 15.2 nM |
| AAUUUACAUGAGGAUCACCCAUGUGAGGAUAUACACACAUGCUUGUUAUUGCGUGUGUGUAGAAGGCGCGUGAU |  |  | 97.3 nM | 153 nM |
| GUGUAGUCAGGAUAUACAUGAGGAUCACCCAUGUGAAUAAGAUAGAAUAAGAUAAAGUGUAGAAGGGAUAGUGU |  |  | 29.6 nM | 25.7 nM |
| CUCAUGUGAGGAUAUGUGAUCUGCUUUCUGUGUAGAUGAUCACAGAAGGCACAUGAGGAUCACCCAUGUAGAUC |  |  | 70.5 nM | 29.6 nM |
| GCGUAUAUAUGAUUUAUAAAACAGUCAGAAGGUGAGAAGACGACAUGAGGAUCACCCAUGUUAUUCAAGGAUAUGAUAAUGCGC | 13.1 nM | 7.74 nM |  |  |
| AGCUAGUCAGGAUAUACAAACAUGUCAAAAGACGUGAAGAGACAUGAGGAUCACCCAUGUAGAAGGGACUAGCA |  |  | 26.6 nM | 70.9 nM |
| CCACGUCUCAUUAACAUGAGGAUCACCCAUGUCAAAAGACAUGAGGAUAUGGAUCCUAAUUGGAUCCAGAAGGCAUGGACGUGG | 516 nM | 59.4 nM |  |  |
| AAAGCAUACCGAGGAUAUUCAUAUAAUAAAUAAACAUGAGGAUCACCCAUGUGGCGAAAGCCUAGGGAGAAGGCGGAAUGCUAA | 197 nM | 24.6 nM |  |  |
| CGAUGUUAUGCAGGAUAUCUCUCUUGUUAGAGGAGAGAAGGGCAUAGGGAGACAUACGCCUUAUUACAUGAGGAUCACCCAUGU |  |  | 9.38 nM | 8.24 nM |
| CGGUGCUGAGGAUAUACAUGAGGAUCACCCAUGUGUUCCGGCUAGCUGACUGGCGCUUGUAGAAGGCAGUACUG |  |  | 17.3 nM | 101 nM |
| CAUUUACAGGGAGGAUAUACAUGAGGAUCACCCAUGUCAUCAUAUGAUAUUUCUUUUGUAUGAGUGUAGAAGGCCCAACUACCA |  |  | 19.2 nM | 18.4 nM |
| GCCAUCGCGUGAGGAUAUGCUCCGGUUUCCGGAGCAGAAGGCAUGUCAUAAGACAUGAGGAUCACCCAUGUAGUUAAGAUGGCA | 238 nM | 9.79 nM |  |  |
| GACUUGUUAGGAUAUCUUACUUUUGCAUCAUAGUAACCAUUGGAGAAGGGACAUGAGGAUCACCCAUGUUUGGU |  |  | 34.7 nM | 35 nM |
| AAGAAGUCAGGAUAUCCAGCUCGUCACUUGCGUGAUGAGUUGGAGAAGGGACAUGAGGAUCACCCAUGUAAAGC |  |  | 47.9 nM | 45.7 nM |

| Sequence | apparent Kd [1] | apparent Kd [2] | apparent Kd [3] | apparent Kd [4] |
| --- | --- | --- | --- | --- |
| CUAUCGAGGUAACUCGCUAUCACACCAGAAGGGACGGAGGCACAUGAGGAUCACCCAUGUCCUAGUCAGGAUAUGGGUGAGUAG | 17.6 nM | 5.07 nM |  |  |
| GUCAUGUUAGGAUAUCUAACAUGUGACUUCGGUCACUGUCCAGAGAAGGAACAUGAGGAUCACCCAUGUUGGAC |  |  | 14.7 nM | 15.9 nM |
| UCAUAUUUACAAGGAUAUCAAUUGAAUAAACAUCGGACAUGAGGAUCACCCAUGUGAAAGUAUGGUGAGAAGGUGUAUUGUCGG | 217 nM | 154 nM |  |  |
| GGUGCUAUGUAGAAGGCAGAUCUGAUUCAGAUCUGAGGAUAUACAUGAGGAUCACCCAUGUUAAGCACCAGCACGAGAGUGCAA |  |  | 6.49 nM | 11.2 nM |
| CCCUCACAUGAGGAUCACCCAUGUCAGGAUAUGCGCGGCCAAAAGGGCUGCUAAGGCAGCAGAAGGGACGUGAA |  |  | 15.9 nM | 19.5 nM |
| UCGGCGCGAGGAUAUACGUUUGCUUUUUAGGGUCGUGGCGUACAUGAGGAUCACCCAUGUAGAAGGCGCGCCGC |  |  | 16.9 nM | 52.7 nM |
| GCCAGUUAUGUAGGAUAUGCGAGGCGAGCCUGAGCAGAAGGACAUGAGGAUCACCCAUGUAUUGCGGUUUAAGUUCAGAUCGCU |  |  | 17.6 nM | 23.4 nM |
| UUAUUUUUACAGAAGGUUUAAUAAUAUAUAUGAGAAGGAUAUGUAACAUGAGGAUCACCCAUGUUUCAUCUAUAUGAGGAUCAU |  |  | 6.69 nM | 6.32 nM |
| GAUUCGGGAGGAUAUACAUGAGGAUCACCCAUGUGUUUUUUGUGUGUUAUGUUAUCGUGUAGAAGGUUUGGGUC |  |  | 144 nM | 203 nM |
| GGCUAGUCAGGAUAUACGAACAUGUCAAAAGACGUGAAGGGACAUGAGGAUCACCCAUGUAGAAGGGACUAGCA |  |  | 28 nM | 158 nM |
| UCUGUUCAAGGAUAUGCGUAAUGUGUUACGGCACAAGGUCUACAUGAGGAUCACCCAUGUAGAAGGUGAUCAGA |  |  | 20.8 nM | 22.4 nM |
| AUCGGGAGAGGAUAUACAUGAGGAUCACCCAUGUUGGGAACAUCGGUUUGUUAGUUUCGUAGAAGGCUCGGGCG |  |  | 45.5 nM | 59.6 nM |
| AUAUCCGAAGCAGGAUAUCGACGAGGUGUCGAGGUAGAGCGUAUUCACAUGAGGAUCACCCAUGUCGAGAAGGGCUACAGGAUA |  |  | 56.5 nM | 15.9 nM |
| GGUGCCAUGUAGAAGGCAGACCUGAUUCAGAUCUGAGGAUAUACAUGAGGAUCACCCAUGUAAAGGCACCGCACGAGAGUGCAA |  |  | 6.05 nM | 8.57 nM |
| GUCACACACCGCUCCGUGUCUGACAUGAGGAUCACCCAUGUGAGAAGGUAGCGUCGCAGUAACGUUAAGGAUAUCACGUACAGA |  |  | 7.04 nM | 7.4 nM |
| UAAAUUUUAUGAUAUUAUGACAUUAGAAGGCUGUACAUGUUGAUACAUGAGGAUCACCCAUGUAUAGAGGAUAUAGACAAUUUU |  |  | 31 nM | 65.1 nM |
| GUGGUCAGACAUGAGGAUCACCCAUGUGGAAUAAAUAAGGAGAAGGAUAUGGAAUAUAGGAUAUACCAGAAGGUCUGGUUGGUG | 79 nM | 90.7 nM |  |  |
| AGUUUACAUGAGGAUCACCCAUGUGAGGAUAUGGUUUCGCUGGCCGUAGCCAGUGGAACCAGAAGGCGCGUGAU |  |  | 87.6 nM | 164 nM |
